Columns and labels:
PANC-1 [1] = test: Effect on GLI1 gene expression in human PANC1 cells at 400 nM after 6 hrs by RNA sequence analysis relative to control; type: functional
In short: (§1)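 PANC-1 (0.35 x 10^6) or MIA PaCa-2 (1.5 x 10^6) cells seeded overnight in 60 mm plates, then exposed to 400 nM compound for 6 or 24 h; untreated cells as controls. Cells were mycoplasma-free and STR-certified. Differential expression by RNA-seq, called at FDR < 0.1.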

PANC-1 [2] = test: Effect on ROBO3 gene expression in human PANC1 cells at 400 nM after 6 hrs by RNA sequence analysis relative to control; type: functional
In short: (§2)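 RNA-seq: cells seeded overnight in 60 mm plates (PANC-1 0.35 x 10^6, MIA PaCa-2 1.5 x 10^6 cells/well), then exposed to 400 nM compound for 6 or 24 h against untreated controls. Cell lines mycoplasma-free by RNA-capture ELISA and STR-profiled. Differentially expressed genes called at FDR < 0.1.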

MIA PaCa-2 [3] = test: Effect on ROBO3 gene expression in human MIAPaCa2 cells at 400 nM after 24 hrs by RNA sequence analysis relative to control; type: functional; in short: as §2
MIA PaCa-2 [4] = test: Effect on PAK1 gene expression in human MIAPaCa2 cells at 400 nM after 24 hrs by RNA sequence analysis relative to control; type: functional
MIA PaCa-2 [5] = test: Effect on IGF2 gene expression in human MIAPaCa2 cells at 400 nM after 6 hrs by RNA sequence analysis relative to control; type: functional; in short: as §1
MIA PaCa-2 [6] = test: Effect on SMO gene expression in human MIAPaCa2 cells at 400 nM after 24 hrs by RNA sequence analysis relative to control; type: functional; in short: as §2
MIA PaCa-2 [7] = test: Effect on GLI1 gene expression in human MIAPaCa2 cells at 400 nM after 6 hrs by RNA sequence analysis relative to control; type: functional; in short: as §1
[8] = Binding affinity to 5'-FAM/3'-TAMRA labeled T-loop duplex DNA (unknown origin) assessed as change in melting temperature at 1 uM by FRET assay
In short: (§3)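 FRET melting with FAM/TAMRA dual-labelled oligonucleotides at 400 nM, annealed at 95 °C for 10 min in 60 mM potassium cacodylate pH 7.4 and slowly cooled. Ligand final 1 μM; solution contains 50 mM K+. Fluorescence read every 0.5 °C over 30–100 °C with 30 s hold, excitation 450–495 nm and emission 515–545 nm. ΔTm from curve fitting, triplicate measurements.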

[9] = Toxicity in iv dosed CD-1 nude mouse assessed as death measured up to 72 hrs; type: organism-based; details: in vivo
In short: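 CD1 nude mice, two per group, given single IV doses in saline (10, 20, 30, 35, 40, 45, 50 and 60 mg/kg), with repeat dosing weekly. Watched for adverse effects for up to 72 h. Tolerated dose taken as highest cohort in which all mice survived without observed ill-effects.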

MIA PaCa-2 [10] = test: Effect on GLI2 gene expression in human MIAPaCa2 cells at 400 nM after 6 hrs by RNA sequence analysis relative to control; type: functional; in short: as §1
PANC-1 [11] = test: Effect on SHC2 gene expression in human PANC1 cells at 400 nM after 6 hrs by RNA sequence analysis relative to control; type: functional; in short: as §2
PANC-1 [12] = test: Effect on GLI2 gene expression in human PANC1 cells at 400 nM after 6 hrs by RNA sequence analysis relative to control; type: functional; in short: as §1
BXPC-3 = test: Growth inhibition of human BxPC3 cells after 96 hrs by SRB assay; type: functional, cell-based; details: BXPC-3, 96 h
In short: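 Cell lines kept at 37 °C, 5% CO2 in medium with 10% FBS and 2 mM L-glutamine. Compound dissolved in water, filter-sterilised, 10 mM stock diluted into media. Growth read by 96 h sulforhodamine B assay, absorbance at 540 nm. IC50 taken from mean absorbance per concentration as % of untreated wells, >3 individual determinations with standard deviations.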

[13] = Selectivity index, ratio of IC50 for human WI38 cells to IC50 for human MIAPaCa2 cells; type: functional
In short: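 SRB growth-inhibition assay over 96 h with compounds dissolved in water; cells grown in 10 % FBS at 37 °C, 5% CO2. Absorbance at 540 nm as a percentage of untreated wells gives the IC50. Values are averages of >3 determinations, with the ratio taken as WI-38 IC50 over MIA PaCa-2 IC50.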

MIA PaCa-2 [14] = test: Effect on CBFA2T3 gene expression in human MIAPaCa2 cells at 400 nM after 6 hrs by RNA sequence analysis relative to control; type: functional; in short: as §1
[15] = Binding affinity to 5'-FAM/3'-TAMRA labeled HSP90A promoter G-quadruplex DNA (unknown origin) assessed as change in melting temperature at 1 uM by FRET assay
In short: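 FRET melting of FAM/TAMRA dual-labelled promoter G4 oligonucleotides, 400 nM, annealed at 95 °C for 10 min in 60 mM potassium cacodylate (pH 7.4) then cooled to RT. Ligand at 1 μM in solution with 50 mM K+. Fluorescence (ex 450–495, em 515–545 nm) read every 0.5 °C over 30–100 °C with a 30 sec hold per step. ΔTm from curve fitting; triplicate measurements.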

MIA PaCa-2 [16] = test: Effect on IQSEC1 gene expression in human MIAPaCa2 cells at 400 nM after 6 hrs by RNA sequence analysis relative to control; type: functional; in short: as §1
Homo sapiens [17] = organism: Homo sapiens; test: Stabilization of G-quadruplex DNA in human PANC1 cells assessed as increase in 53BP1 foci at 400 nM after 24 hrs by FITC/Cy5/DAPI staining based immunofluorescence assay relative to control; type: cell-based
In short: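 PANC-1 cells (8 x10^4 on coverslips) treated 24 h at 37 °C, or left untreated. Fixed in 4% paraformaldehyde, permeabilized with 0.1% Triton X-100, blocked in 2% milk. Stained with BG4 (20 nM), anti-FLAG and anti-53BP1, then Alexa-488/647 secondaries with DAPI. Deconvolved 100x z-stacks, 50-100 nuclei per replicate, three biological replicates; nuclear foci counted.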

PANC-1 [18] = test: Effect on GLI4 gene expression in human PANC1 cells at 400 nM after 6 hrs by RNA sequence analysis relative to control; type: functional; in short: as §1
MIA PaCa-2 [19] = test: Effect on ARF6 gene expression in human MIAPaCa2 cells at 400 nM after 6 hrs by RNA sequence analysis relative to control; type: functional; in short: as §1
Homo sapiens [20] = organism: Homo sapiens; test: Binding affinity to 5'-FAM/3'-TAMRA labeled human telomeric F21T G-quadruplex DNA assessed as change in melting temperature at 1 uM by FRET assay; in short: as §3
[21] = Drug uptake in tumor at flank region of CD-1 nude mouse xenografted with human MIAPaCa2 cells at 15 mg/kg, iv measured after 4 hrs; type: ADME, organism-based, Neoplasm; details: in vivo
Mus musculus = test: Hepatotoxicity in CD-1 nude mouse xenografted with human MIAPaCa2 cells at 15 mg/kg, iv administered twice weekly for 4 weeks by hematoxylin and eosin staining based assay; type: toxicity, organism-based; details: in vivo, 672 h
MIA PaCa-2 [22] = test: Effect on ARF6 gene expression in human MIAPaCa2 cells at 400 nM after 24 hrs by RNA sequence analysis relative to control; type: functional; in short: as §1
PANC-1 [23] = test: Effect on GLI2 gene expression in human PANC1 cells at 400 nM after 24 hrs by RNA sequence analysis relative to control; type: functional; in short: as §1

O=C1c2ccc3c4c(c(NCCN5CCCC5)cc(c24)C(=O)N1CCCN1CCOCC1)C(=O)N(CCCN1CCOCC1)C3=O
log2FC (PANC-1 [1]): 0.03 | log2FC (PANC-1 [2]): -0.75 | log2FC (MIA PaCa-2 [3]): -0.53 | log2FC (MIA PaCa-2 [4]): -1.13 | log2FC (MIA PaCa-2 [5]): -2.72 | log2FC (MIA PaCa-2 [6]): -1.21 | log2FC (MIA PaCa-2 [7]): -0.61 | ΔTm [8]: 0.6 °C | MTD at 72 h [9]: 45 to 50 mg/kg | log2FC (MIA PaCa-2 [10]): -1.17 | log2FC (PANC-1 [11]): -0.52 | log2FC (PANC-1 [12]): -0.67 | IC50 (BXPC-3): 0.019 µM | Ratio IC50 [13]: 170 | log2FC (MIA PaCa-2 [14]): -2.74 | ΔTm [15]: 15.7 °C | log2FC (MIA PaCa-2 [16]): -1.11 | fold change (FC) (Homo sapiens [17]): 2 | log2FC (PANC-1 [18]): -1.26 | log2FC (MIA PaCa-2 [19]): -0.89 | ΔTm (Homo sapiens [20]): 11.8 °C | Drug uptake [21]: Active | Activity (Mus musculus): Non-Toxic | log2FC (MIA PaCa-2 [22]): -0.54 | log2FC (PANC-1 [23]): 0.38

Reference: ChEMBL document CHEMBL4020827, “Targeting Multiple Effector Pathways in Pancreatic Ductal Adenocarcinoma with a G-Quadruplex-Binding Small Molecule” (J Med Chem, 2018)
